In ChEMBL document CHEMBL1154590, “Synthesis and evaluation of dimeric 1,2,3,4-tetrahydro-naphthalenylamine and indan-1-ylamine derivatives with mast cell-stabilising and anti-allergic activity” (2010):
The source made the active and inactive calls. No cut-off for these calls is given here.

Key:
Rattus norvegicus = experiment: Antiallergic activity in Wistar rat assessed as inhibition of ovalbumin-induced passive cutaneous anaphylaxis reaction at 3 mg/kg, iv treated after 48 hrs of ovalbumin challenge measured after 30 mins; format: functional
In short: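 Female Wistar rats were sensitised by intradermal antiserum (0.1 mL per site) against ovalbumin, raised in rats given ovalbumin with heat-killed Bordetella pertussis. Sites were excised at 30 min, digested in KOH overnight at 37 °C and extracted with H3PO4/acetone. Absorbance read at 620 nm; % inhibition reported.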

Mast cell [1] = experiment: Inhibition of 48/80-induced histamine release in Wistar rat peritoneal mast cells at 2 x 10^-5 M after 5 mins
Mast cell [2] = experiment: Inhibition of vancomycin-induced histamine release in Wistar rat peritoneal mast cells; format: functional
In short: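 Peritoneal mast cells from female Wistar rats, in Tyrodes buffer, challenged with vancomycin at 2.52 mg mL-1 to induce degranulation. IC50 determined.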

Mast cell [3] = experiment: Inhibition of anti-IgE-induced histamine release in Brown Norway rat peritoneal mast cells at 10^-5 M
Mast cell [4] = experiment: Inhibition of A23187-induced histamine release in Wistar rat peritoneal mast cells; format: functional
In short: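 Rat peritoneal mast cells from female Wistar rats, in mast cell medium (MCM) buffer. Histamine release was elicited with A23187 at 1 µg ml-1. IC50 determined.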

Mast cell [5] = experiment: Inhibition of 48/80-induced histamine release in Wistar rat peritoneal mast cells after 5 mins; format: functional
Mast cell [6] = experiment: Inhibition of concanavalin A-induced histamine release in Wistar rat peritoneal mast cells; format: functional
In short: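 Female Wistar rat peritoneal mast cells, in mast cell medium (MCM) buffer. Concanavalin A at 20 µg ml-1 served as the degranulating stimulus. IC50 determined.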

Mast cell [7] = experiment: Inhibition of 48/80-induced histamine release in Wistar rat peritoneal mast cells at 2 x 10^-5 M after 5 mins; format: functional
Mast cell [8] = experiment: Inhibition of anti-IgE-induced histamine release in Brown Norway rat peritoneal mast cells at 2 x 10^-5 M

Row | SMILES | inhibition in vivo at 3 mg/kg (Rattus norvegicus) [%] | inhibition at 20 µM (Mast cell [1]) [%] | other results
1 | Cc1ccc(CN(C2CCc3ccccc3C2)C2CC(=O)c3ccccc32)cc1 (stereo unspecified) | 73 | 68 | –
2 | CN(C1CCCc2ccccc21)C1CC(=O)c2ccccc21 (stereo unspecified) | 13 | 93 | IC50 (Mast cell [2]): 4700 nM; inhibition at 10 µM (Mast cell [3]): 68%; IC50 (Mast cell [4]): 2000 nM; IC50 (Mast cell [5]): 1500 nM; IC50 (Mast cell [6]): 700 nM
3 | COc1ccc2c(c1)C(N(C)C1CC(=O)c3ccccc31)CCC2 (stereo unspecified) | – | 100 | –
4 | O=C(O)c1cc(=O)c2c(OCC(O)COc3cccc4oc(C(=O)O)cc(=O)c34)cccc2o1 [CROMOLYN SODIUM] | 99 | 10 | –
5 | CC(=O)N(C1CCCc2ccccc21)C1CC(=O)c2ccccc21 (stereo unspecified) | – | – | inhibition (Mast cell [7]): inactive
6 | COc1cccc2c1C(=O)CC2N(C)C1CCCc2ccccc21 (stereo unspecified) | – | – | inhibition at 20 µM (Mast cell [7]): 48%
7 | CN(C1CCCc2ccccc21)C1CCC(=O)c2ccccc21 (stereo unspecified) | 29 | 99 | IC50 (Mast cell [4]): 38000 nM; IC50 (Mast cell [6]): 2400 nM
8 | O=C1CC(N(Cc2ccccc2)C2CCc3ccccc3C2)c2ccccc21 (stereo unspecified) | 79 | 67 | –
9 | C=CCN(C1CCc2ccccc2C1)C1CC(=O)c2ccccc21 (stereo unspecified) | 82 | 59 | –
10 | CN(C1CCOc2ccccc21)C1CC(=O)c2ccccc21 (stereo unspecified) | – | 100 | –
11 | COc1cc(CN(C2CCc3ccccc3C2)C2CC(=O)c3ccccc32)cc(OC)c1OC (stereo unspecified) | 70 | – | inhibition at 20 µM (Mast cell [7]): 40%
12 | COc1ccc2c(c1)C(N(C)C1CCCc3ccccc31)CC2=O (stereo unspecified) | 62 | – | inhibition at 20 µM (Mast cell [7]): 55%
13 | CN(C1CCc2ccccc2C1)C1CC(=O)c2ccccc21 (stereo unspecified) | 98 | 76 | inhibition at 20 µM (Mast cell [8]): 95%
14 | CN(C1CCCc2ccccc21)C1CCCc2ccccc21 (stereo unspecified) | – | – | inhibition (Mast cell [7]): inactive
15 | CN(C1CCC(=O)c2ccccc21)C1CC(=O)c2ccccc21 (stereo unspecified) | – | 61 | –
16 | CN(C1CCc2ccccc21)C1CCC(=O)c2ccccc21 (stereo unspecified) | – | 14 | inhibition (Rattus norvegicus): inactive
17 | C=CCN(C1CCCc2ccccc21)C1CC(=O)c2ccccc21 (stereo unspecified) | 72 | 92 | –
